Experimental data gathered from unrelated publications.
Each line is one published result; the experiments were not run side by side.
DRD3: D(3) dopamine receptor (DRD3, Homo sapiens, UniProt P35462)
SLC6A3: Sodium-dependent dopamine transporter (SLC6A3, Homo sapiens, UniProt Q01959)
CASP3: Caspase-3 (CASP3, Homo sapiens, UniProt P42574)

`CN(CCCCNC(=O)c1ccc2scnc2c1)[C@@H]1Cc2cccc3[nH]c(=O)n(c23)C1` has a Ki of 427 nM (DRD3; ligand displacement, radioligand; cell membranes).
`CC(C)(COP(=O)(O)OP(=O)(O)OC[C@H]1O[C@@H](n2cnc3c(N)ncnc32)[C@H](O)[C@@H]1OP(=O)(O)O)[C@@H](O)C(=O)NCCC(=O)NCCS` has a Ki of 41500 nM (Histone acetyltransferase type B catalytic subunit (Homo sapiens, UniProt O14929); enzyme activity, inhibitor, radiometric).
With `CC1Cc2ccccc2N1C(=O)c1nc2ccccc2s1` (stereo not shown) the Ki was 14400 nM (DRD3; ligand displacement, radioligand; cell membranes).
The Ki of `NS(=O)(=O)c1ccc(-n2nccc2-c2ccc(N3CCOCC3)cc2)cc1` is reported as 344 nM (Carbonic anhydrase 12 (CA12, Homo sapiens, UniProt O43570); enzyme activity, inhibitor, stopped-flow).
`C=CCc1ccc(O)c(-c2ccc(O)c(CC=C)c2)c1` has a Ki of 2000 nM (Peroxisome proliferator-activated receptor gamma (PPARG, Homo sapiens, UniProt P37231); ligand displacement, TR-FRET).
The Ki of `CCCCN1CCC(COC(=O)c2ccc(N)c(OCF)c2)CC1` is reported as over 10000 nM (SLC6A3; cell-free assay, radioligand).
For `O=C(O[C@@H]1Cc2c(O)cc(O[C@H]3O[C@H](CO)[C@@H](O)[C@H](O)[C@H]3O)cc2O[C@@H]1c1cc(O)c(O)c(O)c1)c1cc(O)c(O)c(O)c1`, the Ki was 7880 nM (Maltase-glucoamylase (Homo sapiens, UniProt O43451); enzyme activity, inhibitor).
With `O=C1c2ccccc2CCCN1CCCCN1CCN(c2ccccn2)CC1` the Ki was 3 nM (DRD3; ligand displacement, radioligand).
`CN(CCCCNC(=O)c1nc2ccccc2s1)[C@@H]1Cc2cccc3[nH]c(=O)n(c23)C1` gave a Ki of 403 nM (DRD3; ligand displacement, radioligand; cell membranes).
For `O=c1cc(-c2ccc(O)c(O)c2)oc2cc(O)cc(O)c12`, the Ki was 181000 nM (CASP3; enzyme activity, inhibitor, fluorescence).
`CC/C(=C(/c1ccc(O)cc1)c1ccc(OCCN)cc1)c1ccc(O)cc1` gave a Ki of 20 nM (Aromatase (CYP19A1, Homo sapiens, UniProt P11511); enzyme activity, inhibitor, fluorescence).
With `CCc1nc2cc(OCCCCN3CCC(c4cccc(Cl)c4Cl)CC3)ccc2s1` the Ki was 4000 nM (SLC6A3; ligand displacement, radioligand).
The Ki of `c1ccc(CCC2=NCCN2CCc2ccccc2)cc1` is reported as over 10000 nM (DRD3; ligand displacement, radioligand).
The Ki of `O=C(/C=C(/Nc1ccccc1)C(=O)c1ccccc1)c1ccccc1` is reported as 37000 nM (DNA repair nuclease/redox regulator APEX1 (APEX1, Homo sapiens, UniProt P27695); enzyme activity, inhibitor).
`OC[C@@]12C[C@@H]1[C@@H](n1cnc3c(NC(C4CCCC4)C4CCCC4)nc(Cl)cc31)[C@H](O)[C@@H]2O` gave a Ki of 3900 nM (SLC6A3; cell-free assay, radioligand).
For `O=c1c(O)c(-c2cc(O)c(O)c(O)c2)oc2cc(O)cc(O)c12`, the Ki was 68700 nM (CASP3; enzyme activity, inhibitor, fluorescence).
`O=C1CSC(=S)N1NC(=S)SSC(=S)NN1C(=O)CSC1=S` gave a Ki of 1100 nM (Tyrosine-protein phosphatase non-receptor type 22 (PTPN22, Homo sapiens, UniProt Q9Y2R2); enzyme activity, inhibitor, fluorescence).
`CCCN(CCCCNC(=O)c1cc2ccccc2[nH]1)[C@H]1CNc2ccccc2C1` gave a Ki of 1.34 nM (DRD3; ligand displacement, radioligand; cell membranes).
`CNc1nc2cc(OCCCCN3CCC(c4cccc(Cl)c4Cl)CC3)ccc2s1` has a Ki of 2100 nM (SLC6A3; ligand displacement, radioligand).
